Shown are actives, neighbours in structure and some others; about 1.6% of the full set was active somewhere.
TLR4-MyD88 BLA: TLR4-MyD88 interaction inhibition in cells. HeLa CL3-4 TLR4/MyD88 BLA complementation, FRET ratio. inhibition, % at 8.4 µM. hit rate 0.18% among 200,000. AID 861; in the data active means inhibition above about 25%;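 further: 0% = vehicle and 100% = reference inhibitor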
NOD2 RIPK2 PPI: NOD2-RIPK2 protein interaction inhibition. CHO BLA complementation NOD2-RIPK2, CCF4 ratio. hit rate 0.38% among 360,000. AID 624267. inhibition, % at 4.98 µM; in the data active means inhibition above about 21%;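 further: 0% = vehicle only and 100% = reference blocker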
SR-BI DiI inh: inhibitors of mouse SR-BI mediated HDL lipid uptake. hit rate 0.96% among 320,000. inhibition, % at 12.5 µM. ldlA[mSR-BI] CHO cells, DiI-HDL uptake fluorescence, 3 h. Q61009;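 active means mean replicate inhibition of at least 70% and a set share of replicates each scoring 70 or more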;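 further: 0% = median of neutral control wells and 100% = median of positive control wells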
Target sequence (Q61009 whole entry, looked up): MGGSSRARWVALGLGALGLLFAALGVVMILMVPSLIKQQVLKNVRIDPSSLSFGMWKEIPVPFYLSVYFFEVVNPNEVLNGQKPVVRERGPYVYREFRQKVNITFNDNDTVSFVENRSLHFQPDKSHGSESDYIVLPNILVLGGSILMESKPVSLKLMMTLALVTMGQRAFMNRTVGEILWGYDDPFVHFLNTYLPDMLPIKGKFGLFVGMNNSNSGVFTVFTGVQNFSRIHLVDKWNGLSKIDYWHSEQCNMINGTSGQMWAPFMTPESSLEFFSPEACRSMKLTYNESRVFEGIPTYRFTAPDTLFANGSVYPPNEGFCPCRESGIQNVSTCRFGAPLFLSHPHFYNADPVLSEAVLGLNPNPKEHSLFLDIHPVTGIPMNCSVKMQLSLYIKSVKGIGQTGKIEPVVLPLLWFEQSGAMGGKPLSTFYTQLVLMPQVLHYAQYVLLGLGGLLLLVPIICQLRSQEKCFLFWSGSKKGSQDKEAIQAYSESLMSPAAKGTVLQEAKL
Lipid droplet: modulators of hepatic lipid droplet formation; AML12 mouse hepatocytes, oleate lipid droplets, BODIPY imaging; inhibition, % at 6.5 µM; hit rate 0.4% among 240,000; AID 1656;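 active means lipid droplet intensity inhibited by at least 50%, with more than 500 cells counted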
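Test system: AML12 hepatocytes (mouse); reagent: oleate loading, 100 µM; dosing: one dose, 6.5 µM compound; incubation: overnight exposure; signal: fluorescence imaging, 20x objective, two fields per well; read-out basis: % inhibition of corrected integrated BODIPY droplet signal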
SR-BI DiI-HDL act: SR-BI HDL lipid transfer activation; CHO ldlA[mSR-BI] cells, DiI-HDL uptake fluorescence, 3 h; 100 = double the neutral-control signal; activation, % at 12.5 µM; hit rate 0.096% among 320,000;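 active means mean replicate activation of at least 60% and every replicate at or above 60%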;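 further: 0% = median plate neutral-control signal and 100% = twice that signal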
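Material: SR-BI-overexpressing, LDLR-lacking CHO cells; schedule: compound exposure 3 h, 37 °C; reagent: DiI-labelled HDL at 10 µg/mL final; technique: bottom-read fluorescence, 550/595 nm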
TLR9-MyD88 inh: TLR9-MyD88 interaction inhibition; Q9NR96+Q99836; CHO BLA complementation TLR9-MyD88, CCF4 FRET ratio; inhibition, % at 4.98 µM; hit rate 0.21% among 340,000;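 active means inhibition above the mean over all tested compounds plus 3 SD, cut at about 21% in these data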;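 further: 0% = DMSO only wells and 100% = clavulanate BLA inhibitor control wells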
TLR9-MyD88 conf: TLR9-MyD88 interaction inhibition, confirmation; shares compounds with TLR9-MyD88 inh; CHO TLR9/MyD88 BLA complementation, CCF4 FRET ratio; inhibition, % at 4.98 µM; hit rate 51% among 680; AID 540250;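 active means mean inhibition across three repeats above about 21% taken from the earlier screen, limit read from the data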;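 further: blue over green emission ratio reports constitutive TLR9 MyD88 association via BLA complementation; 0% = DMSO vehicle wells and 100% = clavulanate BLA inhibitor wells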
BLA counter-1: non-selective beta-lactamase inhibitors in TLR9-MyD88 counter-screen. shares compounds with TLR9-MyD88 inh. CHO-BLA cells, CCF4 FRET ratio, BLA reporter. inhibition, % at 4.98 µM. hit rate 7% among 680. AID 540251;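 active means mean inhibition above a 50% cutoff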;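 further: counterscreen of TLR9-MyD88 hits on CMV-driven BLA in CHO-K1 cells; 0% = DMSO alone and 100% = clavulanate blocking BLA; higher means less blue over green ratio so more BLA blockade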
TLR9 CHO cytotox: counter-screen for TLR9-MyD88 inhibitors: cytotoxicity in CHO cells; hit rate 39% among 680; inhibition, % at 4.98 µM; shares compounds with TLR9-MyD88 inh; luminescence; AID 588336; in the data active means inhibition above about 11%
NOD2 RIPK2 conf: NOD2-RIPK2 interaction inhibition confirmed; shares compounds with NOD2 RIPK2 PPI; CHO cells, NOD2-RIPK2 BLA complementation, CCF4 FRET; inhibition, % at 4.98 µM; hit rate 70% among 1,200; AID 624370;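 active means mean inhibition across replicates above a set limit taken from the earlier primary screen, cut at about 21% in these data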;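 further: 0% = DMSO-only wells and the high end = clavulanate BLA-blocked wells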
BLA counter-2: counter-screen for NOD2-RIPK2 interaction inhibitors: BLA reporter. shares compounds with NOD2 RIPK2 PPI. CHO BLA reporter, CCF4 FRET ratio, counterscreen. inhibition, % at 4.98 µM. hit rate 57% among 1,200. AID 624371;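 active means mean inhibition above the low-control mean inhibition plus three low-control SD, cut at about 11% in these data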;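 further: 0% = DMSO only wells and 100% = clavulanate high control wells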
An asterisk follows results filed as active; x = no result given.

SMILES | TLR4-MyD88 BLA | NOD2 RIPK2 PPI | SR-BI DiI inh | Lipid droplet | SR-BI DiI-HDL act | TLR9-MyD88 inh | TLR9-MyD88 conf | BLA counter-1 | TLR9 CHO cytotox | NOD2 RIPK2 conf | BLA counter-2
CCN(CC)c1ccc(CC(=O)NC(C)Cc2ccccc2)cc1 (stereo unspecified) | -18 | 6 | 12 | x | -12 | -6 | x | x | x | x | x
CCOC(=O)C1=C(CSc2nc(-c3ccccc3)ccc2C#N)OC(N)=C(C#N)C1c1ccccc1 (stereo unspecified) | 19 | 36* | 4 | 1 | -4 | 32* | 6 | 6 | 20* | 25* | 25*
CN(C(=O)CN1C(=O)c2cccc(N)c2C1=O)C1CCCCC1 | x | 61* | -10 | x | 10 | 29* | 17 | 20 | 2 | 51* | 49*
Oc1ccc(C2C=C(c3ccc(F)cc3)Nc3ncnn32)cc1 (stereo unspecified) | x | 50* | x | -5 | x | 40* | 7 | 4 | 0 | 37* | 46*
COC(=O)c1cnn(-c2nc(OC)cc(OC)n2)c1C | -19 | 0 | 24 | 0 | -24 | -6 | x | x | x | x | x
COC(=O)C1CCN(C2=C(NS(=O)(=O)c3ccc(Cl)cc3)C(=O)c3ccccc3C2=O)CC1 | x | -6 | 0 | 4 | 0 | -3 | x | x | x | x | x
Cc1ccc(C)c(C(O)c2ncc(-c3cccc(F)c3)[nH]2)c1 (stereo unspecified) | x | -13 | x | x | x | x | x | x | x | x | x
Cc1ccnc(NS(=O)(=O)c2ccc(NC(=O)C34CC5CC(CC(C5)C3)C4)cc2)n1 | 3 | 4 | -9 | 5 | 9 | 2 | x | x | x | x | x
CC(=O)OCCNc1cc(Sc2nc3ccccc3[nH]2)c2nonc2c1[N+](=O)[O-] | 9 | 89* | -3 | 6 | 3 | 56* | 60* | 3 | 99* | 90* | 38*
COc1ccccc1CNC(=O)CN1C(=O)NC2(CCOc3ccccc32)C1=O (stereo unspecified) | x | -5 | -7 | x | 7 | 4 | x | x | x | x | x
COc1ccc(/C=N/NC(=O)c2cccc(NC(=O)c3ccccc3Cl)c2)cc1 | x | 11 | 22 | -28 | -22 | 4 | x | x | x | x | x
O=C1C=CC(=O)N1CCNc1ncc(C(F)(F)F)cc1Cl | 9 | 47* | 11 | 3 | -11 | 28* | 32* | 11 | 100* | 86* | 24*
O=C(NC1CCCCCC1)c1ccc(Cl)c(S(=O)(=O)N2CCOCC2)c1 | x | 12 | x | 4 | x | -4 | x | x | x | x | x
Nc1cc2sc(-c3ccc(C(=O)O)cc3)nc2cc1Cl | 6 | 35* | -12 | 6 | 12 | 24* | 10 | 11 | 14* | 32* | 40*
O=Cc1nccc2ccccc12 | x | 1 | -2 | x | 2 | -7 | x | x | x | x | x
NC(=O)N/N=C/c1sc(=O)n(-c2ccccc2)c1Cl | x | -3 | -3 | 14 | 3 | 4 | x | x | x | x | x
CC(=O)Oc1ccc2oc(-c3ccccc3)c(C(N)=O)c2c1 | x | x | x | -3 | x | x | x | x | x | x | x
COc1ccccc1N(C(C)=O)C1=C(Cl)C(=O)c2ccccc2C1=O | x | 90* | x | x | x | 65* | 86* | 23 | 102* | 96* | 51*

Screening results deposited in PubChem by several laboratories.
